Source: ChEMBL document CHEMBL1154934, “Identification of piperazine-bisamide GHSR antagonists for the treatment of obesity” (Bioorg Med Chem Lett, 2010)
One block for each molecule: values may come before it.

Columns and labels:
[1] = biological target: Growth hormone secretagogue receptor type 1 (Rattus norvegicus) (UniProt O08725); test: Agonist activity at rat GHSR expressed in CHO cells assessed as increase in ghrelin-induced [3H]IP accumulation at 10 uM after 1 hr by scintillation counting relative to ghrelin; type: functional, cell-based
Growth hormone secretagogue receptor type 1 (Rattus norvegicus), sequence (O08725 whole entry): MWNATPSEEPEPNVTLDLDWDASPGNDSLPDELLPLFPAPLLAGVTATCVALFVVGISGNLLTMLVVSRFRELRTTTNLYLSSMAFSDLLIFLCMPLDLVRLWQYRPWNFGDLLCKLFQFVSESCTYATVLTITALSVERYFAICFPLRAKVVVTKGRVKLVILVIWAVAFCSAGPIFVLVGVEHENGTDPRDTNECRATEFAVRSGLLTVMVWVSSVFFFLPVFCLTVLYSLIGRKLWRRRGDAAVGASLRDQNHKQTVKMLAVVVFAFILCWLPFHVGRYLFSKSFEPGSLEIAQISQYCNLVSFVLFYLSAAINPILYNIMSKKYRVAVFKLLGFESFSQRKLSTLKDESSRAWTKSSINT
Outline: (§1)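 CHO cells stably expressing human or rat GHSR labelled 12 h with 3H-inositol (1 µCi/mL in DMEM), then exposed to ghrelin or compound at 37 °C for 1.0 h. Lysis with 20 mM formic acid, 4 °C, 4 h. Extract taken onto SPA beads, 12 h in the dark, then radioactivity counted. IP accumulation expressed as % of maximal ghrelin response at 10, 1.0 and 0.1 µM.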

[2] = biological target: T1, Growth hormone secretagogue receptor type 1 (Homo sapiens, UniProt Q92847); test: Antagonist activity at human GHSR expressed in CHOK1 cells assessed as inhibition of ghrelin-induced intracellular calcium flux by aequorin flash luminescence assay; type: functional, cell-based, CHO-K1
T1 sequence (Q92847 whole entry): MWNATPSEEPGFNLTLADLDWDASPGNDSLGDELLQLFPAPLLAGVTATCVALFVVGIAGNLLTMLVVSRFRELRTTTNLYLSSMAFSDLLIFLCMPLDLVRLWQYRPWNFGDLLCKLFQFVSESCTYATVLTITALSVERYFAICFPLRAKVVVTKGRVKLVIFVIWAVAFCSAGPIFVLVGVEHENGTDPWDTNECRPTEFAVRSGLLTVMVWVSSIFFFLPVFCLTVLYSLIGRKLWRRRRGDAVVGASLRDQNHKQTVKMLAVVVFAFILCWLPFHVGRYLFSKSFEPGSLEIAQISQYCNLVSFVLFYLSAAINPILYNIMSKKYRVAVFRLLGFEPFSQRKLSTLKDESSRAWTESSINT
Outline: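 Aequorin flash luminescence in CHO-K1 cells stably co-expressing human ghrelin receptor and aequorin. […] IC50 values are means of three determinations.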

[3] = biological target: Growth hormone secretagogue receptor type 1 (Rattus norvegicus) (UniProt O08725); test: (§2) Inhibition of rat GHSR expressed in CHOK1 cells assessed as inhibition of ghrelin-induced intracellular calcium flux by aequorin flash luminescence assay; type: functional, cell-based; settings: CHO-K1
[4] = biological target: Growth hormone secretagogue receptor type 1 (Rattus norvegicus) (UniProt O08725); test: Agonist activity at rat GHSR expressed in CHO cells assessed as increase in ghrelin-induced [3H]IP accumulation at 0.1 uM after 1 hr by scintillation counting relative to ghrelin; type: functional, cell-based; outline: as §1
[5] = biological target: 5-hydroxytryptamine receptor 2A (Homo sapiens, UniProt P28223); test: Inhibition of 5HT2A (receptor)
5-hydroxytryptamine receptor 2A, sequence (P28223 whole entry): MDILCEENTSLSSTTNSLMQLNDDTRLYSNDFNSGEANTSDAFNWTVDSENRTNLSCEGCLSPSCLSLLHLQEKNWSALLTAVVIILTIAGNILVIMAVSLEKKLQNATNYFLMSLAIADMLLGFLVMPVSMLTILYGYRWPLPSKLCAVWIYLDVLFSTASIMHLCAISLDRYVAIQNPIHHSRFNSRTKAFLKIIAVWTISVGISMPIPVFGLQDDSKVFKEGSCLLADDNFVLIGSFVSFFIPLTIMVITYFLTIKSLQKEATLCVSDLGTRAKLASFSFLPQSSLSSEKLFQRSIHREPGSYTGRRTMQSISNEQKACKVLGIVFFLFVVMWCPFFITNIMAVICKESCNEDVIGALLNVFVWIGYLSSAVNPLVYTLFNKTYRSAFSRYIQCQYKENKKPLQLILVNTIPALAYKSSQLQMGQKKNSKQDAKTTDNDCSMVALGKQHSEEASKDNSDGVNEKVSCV

[6] = biological target: D(3) dopamine receptor (Homo sapiens, UniProt P35462); test: Inhibition of dopamine D3 receptor
D(3) dopamine receptor, sequence (P35462 whole entry): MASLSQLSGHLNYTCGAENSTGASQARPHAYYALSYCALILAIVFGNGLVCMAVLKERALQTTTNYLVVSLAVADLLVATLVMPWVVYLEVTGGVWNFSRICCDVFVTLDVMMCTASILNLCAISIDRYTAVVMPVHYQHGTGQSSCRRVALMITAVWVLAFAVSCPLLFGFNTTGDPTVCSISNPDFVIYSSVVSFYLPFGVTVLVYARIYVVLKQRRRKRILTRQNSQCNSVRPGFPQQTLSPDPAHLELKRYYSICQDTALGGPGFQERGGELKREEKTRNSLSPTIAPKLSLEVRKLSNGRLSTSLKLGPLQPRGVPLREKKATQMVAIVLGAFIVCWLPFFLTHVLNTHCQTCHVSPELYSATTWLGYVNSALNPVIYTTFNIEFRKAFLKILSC

[7] = Volume of distribution at steady state in rat at 2 mg/kg, iv; type: ADME, organism-based; set-up: dose 2 mg/kg, route intravenous; settings: in vivo, read-out: Vdss
[8] = biological target: Mu-type opioid receptor (Homo sapiens, UniProt P35372); test: Inhibition of mu opioid receptor
[9] = biological target: Growth hormone secretagogue receptor type 1 (Rattus norvegicus) (UniProt O08725); test: Agonist activity at rat GHSR expressed in CHO cells assessed as increase in ghrelin-induced [3H]IP accumulation at 1 uM after 1 hr by scintillation counting relative to ghrelin; type: functional, cell-based; outline: as §1
[10] = Mean residence time in rat at 2 mg/kg, iv; type: ADME, organism-based; set-up: dose 2 mg/kg, route intravenous; settings: in vivo
Outline: (§3)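 Rats dosed iv at 2.0 mg/kg for clearance, MRT and Vdss. Oral dosing at 0.5 mg/kg for bioavailability (F).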

[11] = biological target: Muscarinic acetylcholine receptor M3 (Homo sapiens, UniProt P20309); test: Inhibition of muscarinic M3 receptor
[12] = Inhibition of cytochrome P450; type: ADME
[13] = Induction of growth hormone release from Sprague-Dawley rat pituitary cells at 1 uM after 20 mins by RIA assay relative to ghrelin; type: functional, Pituitary gland cell
Outline: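 Pituitary cells from 6–8-week-old male SD rats plated on poly-D-lysine and cultured 3 days at 37 °C. Washed with DMEM assay buffer (20 mM Hepes, 0.3% BSA) and held 5 min at 37 °C. Treated with rat ghrelin or compound for 20 min, then GH release measured as % of maximal ghrelin response. Means of three determinations.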

[14] = biological target: Voltage-gated inwardly rectifying potassium channel KCNH2 (Homo sapiens, UniProt Q12809); test: Inhibition of human ERG
Voltage-gated inwardly rectifying potassium channel KCNH2, sequence (Q12809 whole entry): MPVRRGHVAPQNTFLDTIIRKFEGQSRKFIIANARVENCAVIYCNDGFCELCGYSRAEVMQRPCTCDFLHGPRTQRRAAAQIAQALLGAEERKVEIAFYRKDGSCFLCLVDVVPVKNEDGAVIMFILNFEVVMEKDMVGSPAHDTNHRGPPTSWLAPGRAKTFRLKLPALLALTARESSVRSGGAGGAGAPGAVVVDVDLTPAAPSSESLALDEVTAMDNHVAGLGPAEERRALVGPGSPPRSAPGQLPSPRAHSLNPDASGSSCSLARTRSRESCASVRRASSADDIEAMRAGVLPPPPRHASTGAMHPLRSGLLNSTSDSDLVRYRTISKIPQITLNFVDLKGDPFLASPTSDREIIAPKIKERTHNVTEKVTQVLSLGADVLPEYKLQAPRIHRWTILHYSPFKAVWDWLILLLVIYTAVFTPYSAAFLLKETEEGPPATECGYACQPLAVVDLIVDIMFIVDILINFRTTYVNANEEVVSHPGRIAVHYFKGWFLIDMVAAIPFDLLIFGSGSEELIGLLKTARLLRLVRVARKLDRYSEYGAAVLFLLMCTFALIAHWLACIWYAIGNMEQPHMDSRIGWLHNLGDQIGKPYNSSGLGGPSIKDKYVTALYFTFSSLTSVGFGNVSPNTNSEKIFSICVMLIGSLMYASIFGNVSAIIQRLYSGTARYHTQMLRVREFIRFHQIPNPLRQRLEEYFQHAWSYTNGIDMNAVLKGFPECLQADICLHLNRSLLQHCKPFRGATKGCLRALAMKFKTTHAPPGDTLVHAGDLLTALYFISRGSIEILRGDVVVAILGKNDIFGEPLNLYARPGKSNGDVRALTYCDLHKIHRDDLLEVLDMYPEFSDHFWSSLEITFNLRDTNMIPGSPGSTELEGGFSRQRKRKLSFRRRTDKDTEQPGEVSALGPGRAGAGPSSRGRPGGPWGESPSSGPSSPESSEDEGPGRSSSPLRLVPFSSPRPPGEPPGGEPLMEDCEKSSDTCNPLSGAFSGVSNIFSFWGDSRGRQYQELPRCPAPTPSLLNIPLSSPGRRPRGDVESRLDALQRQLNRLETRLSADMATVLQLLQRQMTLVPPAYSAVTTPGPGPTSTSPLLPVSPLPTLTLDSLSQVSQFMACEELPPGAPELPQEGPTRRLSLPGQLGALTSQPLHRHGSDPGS

[15] = biological target: Sodium-dependent serotonin transporter (Homo sapiens, UniProt P31645); test: Inhibition of SERT
Sodium-dependent serotonin transporter, sequence (P31645 whole entry): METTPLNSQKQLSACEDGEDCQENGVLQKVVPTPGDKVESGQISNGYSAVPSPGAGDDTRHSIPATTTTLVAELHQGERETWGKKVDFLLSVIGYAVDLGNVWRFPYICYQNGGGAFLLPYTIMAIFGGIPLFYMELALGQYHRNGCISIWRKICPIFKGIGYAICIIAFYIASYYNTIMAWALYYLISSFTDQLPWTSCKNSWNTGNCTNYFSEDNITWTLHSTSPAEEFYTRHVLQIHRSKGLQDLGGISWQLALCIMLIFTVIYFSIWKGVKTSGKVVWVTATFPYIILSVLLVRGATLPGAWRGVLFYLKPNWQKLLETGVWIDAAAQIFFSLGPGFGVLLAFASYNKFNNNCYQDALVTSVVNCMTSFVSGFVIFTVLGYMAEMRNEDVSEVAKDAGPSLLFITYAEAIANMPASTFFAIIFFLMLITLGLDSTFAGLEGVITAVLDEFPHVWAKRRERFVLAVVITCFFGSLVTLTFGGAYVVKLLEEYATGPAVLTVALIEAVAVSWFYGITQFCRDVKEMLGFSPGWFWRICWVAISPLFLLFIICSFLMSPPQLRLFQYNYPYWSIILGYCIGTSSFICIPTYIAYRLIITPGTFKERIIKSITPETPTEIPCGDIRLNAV

[16] = biological target: Sodium-dependent noradrenaline transporter (Homo sapiens, UniProt P23975); test: Inhibition of NET
Sodium-dependent noradrenaline transporter, sequence (P23975 whole entry): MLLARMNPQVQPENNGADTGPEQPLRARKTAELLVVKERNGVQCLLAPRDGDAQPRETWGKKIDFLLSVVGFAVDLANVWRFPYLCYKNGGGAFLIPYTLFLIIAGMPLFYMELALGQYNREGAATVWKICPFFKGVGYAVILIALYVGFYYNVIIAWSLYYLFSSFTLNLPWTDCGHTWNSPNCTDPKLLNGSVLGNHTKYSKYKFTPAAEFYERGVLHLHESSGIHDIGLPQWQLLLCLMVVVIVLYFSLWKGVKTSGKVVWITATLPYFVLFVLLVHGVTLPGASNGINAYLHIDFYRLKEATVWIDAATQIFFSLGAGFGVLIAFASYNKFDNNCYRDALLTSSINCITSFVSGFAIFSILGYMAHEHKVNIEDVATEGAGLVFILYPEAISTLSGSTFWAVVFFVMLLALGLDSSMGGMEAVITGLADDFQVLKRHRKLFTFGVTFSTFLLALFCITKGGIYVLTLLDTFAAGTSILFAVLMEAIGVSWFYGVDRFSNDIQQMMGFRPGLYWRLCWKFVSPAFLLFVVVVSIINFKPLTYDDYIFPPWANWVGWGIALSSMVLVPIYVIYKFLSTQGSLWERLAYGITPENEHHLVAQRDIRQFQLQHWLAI

[17] = Clearance in rat at 2 mg/kg, iv; type: ADME, organism-based; set-up: dose 2 mg/kg, route intravenous; settings: in vivo; outline: as §3
[18] = Oral bioavailability in rat at 0.5 mg/kg; type: ADME, organism-based; settings: in vivo; outline: as §3
[19] = biological target: D(2) dopamine receptor (Homo sapiens, UniProt P14416); test: Inhibition of dopamine D2 receptor
D(2) dopamine receptor, sequence (P14416 whole entry): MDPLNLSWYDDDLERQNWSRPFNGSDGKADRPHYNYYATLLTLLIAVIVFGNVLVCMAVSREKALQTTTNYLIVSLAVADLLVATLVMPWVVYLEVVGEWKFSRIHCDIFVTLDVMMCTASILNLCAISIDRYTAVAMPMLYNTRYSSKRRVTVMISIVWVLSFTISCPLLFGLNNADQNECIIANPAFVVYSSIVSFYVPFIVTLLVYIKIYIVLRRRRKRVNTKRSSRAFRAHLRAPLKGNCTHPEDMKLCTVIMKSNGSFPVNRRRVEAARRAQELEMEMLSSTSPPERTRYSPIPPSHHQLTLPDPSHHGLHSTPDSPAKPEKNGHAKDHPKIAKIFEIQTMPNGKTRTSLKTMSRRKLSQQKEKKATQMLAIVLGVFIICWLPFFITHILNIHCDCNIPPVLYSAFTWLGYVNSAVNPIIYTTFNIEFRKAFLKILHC

[20] = biological target: T1, Growth hormone secretagogue receptor type 1; test: Agonist activity at human GHSR expressed in CHO cells assessed as increase in ghrelin-induced [3H]IP accumulation at 10 uM after 1 hr by scintillation counting relative to ghrelin; type: functional, cell-based; outline: as §1
[21] = biological target: Growth hormone secretagogue receptor type 1 (Rattus norvegicus, UniProt O08725); test: as §2; type: functional, cell-based, CHO-K1
Growth hormone secretagogue receptor type 1 (Rattus norvegicus, UniProt O08725), sequence (O08725 whole entry): as the sequence (O08725 whole entry) above

[22] = biological target: T2, Alpha-2A adrenergic receptor (Homo sapiens, UniProt P08913); test: Inhibition of alpha2A adrenergic receptor
T2 sequence (P08913 whole entry): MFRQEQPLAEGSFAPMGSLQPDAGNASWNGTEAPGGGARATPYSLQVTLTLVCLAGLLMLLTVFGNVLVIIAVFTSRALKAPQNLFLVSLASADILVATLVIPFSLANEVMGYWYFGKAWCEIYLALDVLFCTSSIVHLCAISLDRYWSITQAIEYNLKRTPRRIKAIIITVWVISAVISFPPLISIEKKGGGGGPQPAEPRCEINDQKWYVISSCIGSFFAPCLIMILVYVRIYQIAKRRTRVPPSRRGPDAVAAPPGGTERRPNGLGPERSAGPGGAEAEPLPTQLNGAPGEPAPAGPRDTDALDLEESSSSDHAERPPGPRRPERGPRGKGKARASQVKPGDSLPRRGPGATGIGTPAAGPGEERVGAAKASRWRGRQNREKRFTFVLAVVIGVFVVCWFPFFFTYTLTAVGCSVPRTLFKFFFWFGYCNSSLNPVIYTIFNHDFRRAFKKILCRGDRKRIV

[23] = biological target: Histamine H2 receptor (Homo sapiens, UniProt P25021); test: Inhibition of histamine H2 receptor
[24] = biological target: Sodium-dependent dopamine transporter (Homo sapiens, UniProt Q01959); test: Inhibition of DAT
[25] = biological target: T1, Growth hormone secretagogue receptor type 1; test: Agonist activity at human GHSR expressed in CHO cells assessed as increase in ghrelin-induced [3H]IP accumulation at 1 uM after 1 hr by scintillation counting relative to ghrelin; type: functional, cell-based; outline: as §1
[26] = biological target: T3, 5-hydroxytryptamine receptor 2C (Homo sapiens, UniProt P28335); test: Inhibition of 5HT2C (receptor)
T3 sequence (P28335 whole entry): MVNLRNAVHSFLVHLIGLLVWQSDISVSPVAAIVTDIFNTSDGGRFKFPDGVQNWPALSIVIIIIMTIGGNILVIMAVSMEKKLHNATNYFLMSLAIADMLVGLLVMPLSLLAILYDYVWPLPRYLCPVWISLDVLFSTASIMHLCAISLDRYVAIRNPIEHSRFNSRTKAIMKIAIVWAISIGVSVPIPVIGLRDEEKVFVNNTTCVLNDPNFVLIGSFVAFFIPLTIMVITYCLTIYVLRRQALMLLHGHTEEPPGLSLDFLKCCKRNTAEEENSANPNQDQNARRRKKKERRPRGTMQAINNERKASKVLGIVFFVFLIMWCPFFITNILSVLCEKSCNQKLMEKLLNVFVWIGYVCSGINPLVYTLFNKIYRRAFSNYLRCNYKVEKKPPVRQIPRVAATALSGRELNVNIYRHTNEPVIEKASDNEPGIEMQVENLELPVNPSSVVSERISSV

[27] = Ratio of brain AUC to plasma AUC in FVB mouse; type: ADME, cell-free; settings: brain and plasma
[28] = biological target: T1, Growth hormone secretagogue receptor type 1; test: Agonist activity at human GHSR expressed in CHO cells assessed as increase in ghrelin-induced [3H]IP accumulation at 0.1 uM after 1 hr by scintillation counting relative to ghrelin; type: functional, cell-based; outline: as §1
[29] = biological target: Kappa-type opioid receptor (Homo sapiens, UniProt P41145); test: Inhibition of kappa opioid receptor
Kappa-type opioid receptor, sequence (P41145 whole entry): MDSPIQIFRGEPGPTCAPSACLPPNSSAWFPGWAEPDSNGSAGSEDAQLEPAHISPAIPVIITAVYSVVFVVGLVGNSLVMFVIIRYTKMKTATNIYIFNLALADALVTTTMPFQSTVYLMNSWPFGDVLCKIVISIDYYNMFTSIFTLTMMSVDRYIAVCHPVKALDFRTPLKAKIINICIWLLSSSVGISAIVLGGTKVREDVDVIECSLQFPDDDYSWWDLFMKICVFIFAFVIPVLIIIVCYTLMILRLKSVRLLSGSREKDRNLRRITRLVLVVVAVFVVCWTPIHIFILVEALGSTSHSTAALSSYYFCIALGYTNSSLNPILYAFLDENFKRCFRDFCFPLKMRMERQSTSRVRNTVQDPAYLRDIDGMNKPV

[30] = Inhibition of rat ghrelin-stimulated growth hormone release from Sprague-Dawley rat pituitary cells pretreated for 10 mins before rat ghrelin challenge measured after 20 mins by RIA assay; type: functional, cell-based; settings: Pituitary gland cell
Outline: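 Primary pituitary cells from 6–8-week-old male SD rats cultured 3 days at 37 °C, then washed in DMEM/20 mM Hepes/0.3% BSA buffer. Compound pretreatment for 10 min, then co-incubation with rat ghrelin (0.2 µM) plus compound for another 20 min. GH release measured and IC50 derived. Means of three determinations.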

[31] = Volume of distribution at steady state in mouse at 0.5 mg/kg, iv; type: ADME, organism-based; set-up: dose 0.5 mg/kg, route intravenous; settings: in vivo, read-out: Vdss
Outline: (§4)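 Mice dosed intravenously at 0.5 mg/kg. Clearance, MRT and Vdss derived from plasma pharmacokinetics.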

[32] = Fraction unbound in mouse plasma; type: ADME, cell-free
[33] = Metabolic stability in rat liver microsomes assessed as compound remaining at 1 uM after 30 mins; type: ADME, Microsome; settings: read-out: Stability
Outline: (§5)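 Compound incubated at 1.0 µM initial concentration with rat or human liver microsomes for 30 min. Percentage of compound remaining determined.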

[34] = tested on: MDCK; test: Ratio of apparent permeability from basolateral to apical over apical to basolateral side of MDCK cells expressing human MDR1; settings: dog
[35] = Fraction unbound in rat plasma; type: ADME, cell-free
[36] = Ratio of brain AUC to plasma AUC in mdr1a knockout mouse; type: ADME, cell-free; settings: brain and plasma
[37] = Mean residence time in mouse at 0.5 mg/kg, iv; type: ADME, organism-based; set-up: dose 0.5 mg/kg, route intravenous; settings: in vivo; outline: as §4
[38] = Metabolic stability in human liver microsomes assessed as compound remaining at 1 uM after 30 mins; type: ADME, Microsome; settings: read-out: Stability; outline: as §5
[39] = Clearance in mouse at 0.5 mg/kg, iv; type: ADME, organism-based; set-up: dose 0.5 mg/kg, route intravenous; settings: in vivo; outline: as §4

Activity [1]: -1%
IC50 [2]: 42 nM
IC50 [3]: 45 nM
SMILES: C[C@H]1CN(C(=O)c2ccc(-c3ccncc3F)c(F)c2)CCN1C(=O)c1ccc2cc[nH]c2c1

Activity [4]: 41%
Ki [5]: > 10000 nM
Ki [6]: > 10000 nM
Vd [7]: 3.7 L/kg
Ki [8]: > 10000 nM
Activity [9]: 42%
MRT [10]: 1.9 h
Activity [1]: 33%
IC50 [2]: 9.1 nM
Ki [11]: > 10000 nM
IC50 [12]: > 10000 nM
Ki [15]: > 10000 nM
Ki [16]: > 10000 nM
clearance [17]: 35 mL/min/kg
bioavailability [18]: 17%
Ki [19]: > 10000 nM
Activity [20]: 33%
IC50 [21]: 2 nM
Ki [22]: > 10000 nM
Ki [23]: > 10000 nM
Ki [24]: > 10000 nM
Activity [25]: 31%
Ki [26]: > 10000 nM
Kp [27]: 0.26
Activity [28]: 21%
Ki [29]: > 10000 nM
SMILES: C[C@H]1CN(C(=O)c2ccc(-c3ccccc3F)cc2)CCN1C(=O)c1ccc2cc[nH]c2c1
Activity [13]: 24%
IC50 [14]: > 10000 nM

Activity [1]: -2%
IC50 [2]: 31 nM
IC50 [3]: 49 nM
SMILES: C[C@H]1CN(C(=O)c2ccc(-c3ccncc3F)cc2)CCN1C(=O)c1ccc2cc[nH]c2c1

Vd [31]: 1.4 L/kg
fraction unbound [32]: 0.04
remaining at 0.5 h, 1 µM [33]: 78%
Ratio [34]: 1.7
Activity [1]: -16%
IC50 [2]: 12.2 nM
fraction unbound [35]: 0.04
Kp [36]: 2.3
MRT [37]: 0.7 h
remaining at 0.5 h, 1 µM [38]: 87%
clearance [39]: 32.7 mL/min/kg
IC50 [3]: 10.3 nM
Kp [27]: 0.16
SMILES: C[C@H]1CN(C(=O)c2ccc(-c3ccncc3)c(F)c2)CCN1C(=O)c1ccc2cc[nH]c2c1
IC50 [30]: 93 nM
